Measured values reported in ChEMBL document CHEMBL3124806, “Imidazopyridine-fused [1,3]-diazepinones: synthesis and antiproliferative activity” (Eur J Med Chem, 2014).

Experiments:
[1] = tested on: MDA-MB-435; assay: Cytotoxicity against human MDA-MB-435 cells assessed as cell growth at 10 uM after 48 hrs by MTT assay relative to untreated control; assay type: functional; conditions: MDA-MB-435, 48 h, read-out: Activity
Procedure, shortened: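 Melanoma lines grown at 37 °C in humidified 5% CO2: MDA-MB-435 in DMEM/Ham's F12 1:1 with 10% FCS and antibiotics, SK-MEL-2 in RPMI-1640 with 10% FCS. Cells plated 24 h, then exposed 48 h to 100–0.01 µM (dilutions from fresh 100 µM stock in medium). MTT 0.5 mg/mL added for 4 h, crystals dissolved in EtOH/DMSO 1:1, absorbance read at 540 nm. Mean ± SD of three independent experiments.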

[2] = species on record: Ovis aries; assay: Inhibition of sheep brain tubulin polymerization at 100 uM after 40 mins by DAPI staining-based fluorescence assay
Procedure, shortened: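 Microtubular protein was purified from sheep brain by two assembly/disassembly cycles (37 °C/0 °C) in MES buffer (100 mM MES pH 6.6, 1 mM EGTA, 0.5 mM MgCl₂). Compound in DMSO was added to 10 µM tubulin with 10 µM DAPI and incubated 40 min at RT. GTP (1 mM) was then added, and assembly was followed by DAPI fluorescence at 37 °C.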

| inhibition [2] [%] | SMILES | growth at 10 µM [1] [%] |
| --- | --- | --- |
| 30 | C[C@@H]1NC(c2ccc([N+](=O)[O-])cc2)=Nc2nc3ccccn3c2C1=O | 99 |
| 8 | C[C@@H]1NC(=O)Nc2nc3ccccn3c2C1=O | 86 |
